Experimental data reported in ChEMBL document CHEMBL2040725, “In vitro and in vivo biological evaluation of new 4,5-disubstituted 1,2,3-triazoles as cis-constrained analogs of combretastatin A4” (Eur J Med Chem, 2012).
Active and inactive are the calls of the source. No cut-off for these calls is given here.

Assays:
[1] = Antivascular activity against human EAhy926 cells assessed as the minimum concentration required to elicit rounding up of cells after 2 hrs by microscopic analysis; format: functional, EA.hy 926
Method in brief: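 EAhy 926 cells (HUVEC fused with A549) grown in DMEM with 10% FBS, 2 mM L-glutamine and antibiotics. Top concentration 100 µM, then two-fold serial dilutions. Wells photographed at 100× and 200×. Value = lowest concentration rounding up >15% of cells per field; 1% DMSO control.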

B16 = assay: Cytotoxicity against mouse B16 cells assessed as cell viability after 48 hrs by MTT assay; format: functional, cell-based; conditions: B16, 48 h
Method in brief: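 Murine B16 melanoma cells in DMEM with 10% FBS, 2 mM L-glutamine and antibiotics, 37 °C, 5% CO₂. Incubated 48 h, then MTT read at 562 nm with background subtraction. IC50 from concentration-response curves.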

[2] = Inhibition of tubulin polymerization preincubated for 45 mins before GTP addition measured after 2 hrs by DAPI-based fluorescenct assay
Method in brief: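 Tubulin (97% pure, 1 mg/ml final) in PME buffer (100 mM PIPES, MgSO₄, 2 mM EGTA) with 10 µM DAPI. Compounds from 30 µM in 3-fold decrements, triplicate wells, colchicine as full-inhibition control. 45 min preincubation at room temperature, then 1 mM GTP added and held 2 h at 37 °C. Fluorescence read at ex 360/em 450 nm. Percent inhibition taken relative to colchicine; IC50 = 50% inhibition.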

Colon 26 [3] = assay: Antitumor activity against mouse Colon 26 cells allografted in BALB/cJRj mouse assessed as tumor growth delay time at 150 mg/kg, ip administered on days 3-7 and 10-14 post implantation relative to control; format: functional; conditions: route intraperitoneal
Method in brief: (§1)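 Female BALB/cJRj mice (about 18 g), 5 per group. Colon 26 tumor fragments (30-60 mg) implanted s.c. bilaterally in the axilla on day 0. Dosing i.p. on days 3-7 and 10-14 in saline with 5% DMSO and 5% polysorbate 80, 0.2 ml. Tumors measured daily by caliper, volume = length × width² × 0.5. %T/C = median treated/control, taken when control tumors reached 1500 mm³. T-C growth delay also recorded.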

[4] = Toxicity in mouse ip dosed BALB/cJRj mouse allografted with mouse Colon 26 cells compound administered on days 3-7 and 10-14 post implantation relative to control; format: organism-based; conditions: in vivo
Method in brief: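 Female BALB/cJRj mice (~18 g) with bilateral subcutaneous axillary Colon 26 fragments (30-60 mg) implanted on day 0; 5 mice/group. Daily fresh doses in saline with 5% DMSO and 5% polysorbate 80, given ip on days 3-7 and 10-14; solvent-treated controls. Mice weighed daily and checked for clinical toxicity signs; tumours measured daily by caliper.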

Colon 26 [5] = assay: Antitumor activity against mouse Colon 26 cells allografted in BALB/cJRj mouse assessed as reduction in tumor volume at 150 mg/kg, ip administered on days 3-7 and 10-14 post implantation relative to control; format: functional; design: scale not given: the % may be the effect or the level left; conditions: route intraperitoneal; method in brief: as §1
EA.hy 926 = assay: Antivascular activity against human EAhy926 cells assessed as rounding up of cells at 1 uM after 2 hrs by microscopic analysis; format: functional, cell-based
Colon 26 [6] = assay: Antitumor activity against mouse Colon 26 cells allografted in BALB/cJRj mouse assessed as reduction in tumor volume at 100 mg/kg, ip administered on days 3-7 and 10-14 post implantation relative to control; format: functional; design: scale not given: the % may be the effect or the level left; conditions: route intraperitoneal; method in brief: as §1
Colon 26 [7] = assay: Antitumor activity against mouse Colon 26 cells allografted in BALB/cJRj mouse assessed as tumor growth delay time at 100 mg/kg, ip administered on days 3-7 and 10-14 post implantation relative to control; format: functional; conditions: route intraperitoneal; method in brief: as §1

SMILES	Activity [1]	IC50 (B16)	IC50 [2]	Time (Colon 26 [3])	MTD [4]	Activity (Colon 26 [5])	Activity (EA.hy 926)	Activity (Colon 26 [6])	Time (Colon 26 [7])
COc1cc(C/C(=C/c2ccc(Cl)cc2Cl)[N+](=O)[O-])cc(OC)c1OC	3.1 µM	2.6 µM	21.9 µM						
COc1ccc(/C=C\c2cc(OC)c(OC)c(OC)c2)cc1O [COMBRETASTATIN A4]	0.006 µM	0.003 µM	0.3 µM						
COc1ccc(/C=C(/Cc2cc(OC)c(OC)c(OC)c2)[N+](=O)[O-])cc1O	0.2 µM	4 µM	0.9 µM	2 days	150 mg/kg	52%			
COc1cc(/C=C(/Cc2cc(OC)c(OC)c(OC)c2)[N+](=O)[O-])cc(OC)c1O	12.5 µM	3.2 µM	23.4 µM						
COc1ccc(Cc2[nH]nnc2-c2cc(OC)c(OC)c(OC)c2)cc1O	0.6 µM	22.9 µM	1.7 µM						
COc1cc(C/C(=C/c2ccc3c(c2)OCO3)[N+](=O)[O-])cc(OC)c1OC	0.4 µM	3 µM	10.5 µM						
COc1cc(Cc2[nH]nnc2-c2ccc3c(c2)OCO3)cc(OC)c1OC	25 µM	38 µM	> 30 µM						
COc1cc(-c2nn[nH]c2Cc2cc(OC)c(OC)c(OC)c2)ccc1O	>100 µM	> 100 µM	> 30 µM						
COc1cc(C/C(=C/c2ccc(Cl)c(Cl)c2)[N+](=O)[O-])cc(OC)c1OC	3.1 µM	4.6 µM	15.5 µM						
COc1cc(-c2nn[nH]c2Cc2c[nH]c3ccccc23)cc(OC)c1OC	50 µM	10.7 µM	> 30 µM						
COc1ccc(-c2nn[nH]c2Cc2cc(OC)c(OC)c(OC)c2)cc1[N+](=O)[O-]	25 µM	50.1 µM	> 30 µM						
COc1ccc(/C=C(/Cc2cc(OC)c(OC)c(OC)c2)[N+](=O)[O-])cc1[N+](=O)[O-]	3 µM	3.5 µM	8.9 µM						
COc1ccc(/C=C(/Cc2cc(OC)c(OC)c(OC)c2)[N+](=O)[O-])cc1F	0.8 µM	2.9 µM	1.6 µM						
COc1cc(/C=C(/Cc2c[nH]c3ccccc23)[N+](=O)[O-])cc(OC)c1OC	1.6 µM	5.5 µM	5.2 µM						
COc1cc(/C=C(/Cc2cc(OC)c(OC)c(OC)c2)[N+](=O)[O-])cc(OC)c1OC	6.3 µM	3.3 µM	22.4 µM						
COc1ccc(-c2nn[nH]c2Cc2cc(OC)c(OC)c(OC)c2)cc1F	2.5 µM	31 µM	12 µM						
COc1ccc(C/C(=C/c2cc(OC)c(OC)c(OC)c2)[N+](=O)[O-])cc1O	0.6 µM	2.9 µM	0.9 µM						
COc1cc(Cc2[nH]nnc2-c2ccc(Cl)cc2Cl)cc(OC)c1OC	>100 µM	41.7 µM	> 30 µM						
COc1cc(/C=C(/Cc2cc(OC)c(OC)c(OC)c2)[N+](=O)[O-])ccc1O	6.3 µM	2.6 µM	> 30 µM						
COc1ccc(-c2nn[nH]c2Cc2cc(OC)c(OC)c(OC)c2)cc1O	0.13 µM	1.6 µM	1.2 µM		100 mg/kg		Active	60%	2.7 days
COc1ccc(-c2nn[nH]c2Cc2cc(OC)c(OC)c(OC)c2)cc1N	0.2 µM	14.8 µM	1.8 µM						
